Experimental data as given in PMC2921709 (ChemMedChem, 2010).
Where two headings read alike, the source gives them in different places.

Legend:
[1] = tested on: Bovine brain tubulin (colchicine site); assay: Inhibition of [3H]colchicine binding to tubulin; settings: tubulin 1 μM, [3H]colchicine 5 μM; for Colchicine Binding Inhibition [%], 1 μM: compound 1 μM; for Colchicine Binding Inhibition [%], 5 μM: compound 5 μM
HL-60 = assay: MTT growth inhibition, HL-60 promyelocytic leukemia cells; type: cell-based, human; settings: read-out: GI50 HL-60
Summary of the method: (§1)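 Cells seeded at 8 × 10^3 per well in 96-well plates and held 18 h at 37 °C, 5% CO2. Medium then replaced with test compound in complete medium at various concentrations for 72 h continuous exposure. Viability read by MTT. GI50 is the concentration giving 50% proliferation inhibition, from dose–response curves; mean ± SE of ≥3 independent experiments. Media: leukemia lines in RPMI-1640; solid-tumour lines in DMEM with penicillin G 115 U mL−1, streptomycin and 10% FBS.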

MCF-7 = assay: MTT growth inhibition, MCF-7 breast adenocarcinoma cells; type: cell-based, human; settings: read-out: GI50 MCF-7
Summary of the method: as §1

RS 4;11 = assay: MTT growth inhibition, RS 4; type: cell-based, human; settings: read-out: GI50 RS 4;11
Summary of the method: as §1

Jurkat = assay: MTT growth inhibition, Jurkat T-leukemia cells; type: cell-based, human; settings: read-out: GI50 Jurkat
Summary of the method: as §1

HeLa = assay: MTT growth inhibition, HeLa cervix carcinoma cells; type: cell-based, human; settings: read-out: GI50 HeLa
Summary of the method: as §1

Jurkat cells [2] = assay: Mitochondrial membrane potential; type: cell-based, human; settings: 0.5 and 0.1 μM, 24 and 48 h
Summary of the method: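 After treatment, Jurkat cells were pelleted and resuspended in HBSS containing JC-1, then kept 10 min at 37 °C. They were spun again, taken up in HBSS and read by flow cytometry. Polarised mitochondria give red JC-1 aggregates (590 nm); depolarisation gives green monomers (530 nm).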

Hep G2 = assay: MTT growth inhibition, HepG2 hepatoma cells; type: cell-based, human; settings: read-out: GI50 Hep G2
Summary of the method: as §1

solid tumor cells = assay: MTT growth inhibition, solid tumor cell lines; type: cell-based; settings: Homo sapiens, 72 h, read-out: GI50, solid tumor cells
Summary of the method: as §1

Bovine brain tubulin = assay: Inhibition of tubulin polymerization; type: biochemical; settings: for IC50: read-out: Tubulin Assembly IC50, tubulin 10 μM, 20 min incubation, ± SD
Bcl-2 in Jurkat cells = assay: Flow cytometric analysis of Bcl-2 expression; type: cell-based, human; settings: 24 and 48 h, flow cytometry
Summary of the method: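 Jurkat cells incubated with test compound for 24 and 48 h, then pelleted and permeabilised with a Fix&Perm kit. Labelled with FITC-conjugated anti-Bcl-2 monoclonal antibody, washed and analysed by flow cytometry. Mean ± SEM of two independent experiments.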

Jurkat cells [3] = assay: Flow cytometric cell-cycle analysis; type: cell-based, human; settings: for effect on cell-cycle progression (G2/M arrest, in words): 24 h treatment
Summary of the method: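 Jurkat cells in exponential growth, 5 × 10^5 per sample, exposed to test compound at various concentrations for 24 h. Cells fixed in ice-cold 70% ethanol, treated with lysis buffer containing RNase A and 0.1% Triton X-100, then stained with PI. DNA content measured by flow cytometry and phases assigned from DNA histograms. Mean ± SEM of two independent experiments.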

Jurkat cells [4] = assay: Mitochondrial ROS production; type: cell-based, human; settings: 24 and 48 h
Summary of the method: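 Jurkat cells treated with test compound for 24 or 48 h, pelleted, then loaded in HBSS with hydroethidine (HE) or H2-DCFDA for 30 min at 37 °C. Cells re-pelleted into HBSS and read by flow cytometry: 488 nm excitation, emission 585 nm (HE) and 530 nm (DCF). Fluorescence intensity given as % of untreated control; mean ± SEM, three independent experiments.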

IGROV = assay: MTT growth inhibition, IGROV ovarian cancer cells; type: cell-based, human; settings: read-out: GI50 IGROV
Summary of the method: as §1

Jurkat cells [5] = assay: Annexin V-FITC/PI apoptosis assay; type: cell-based, human; settings: 24 h treatment
Summary of the method: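 Jurkat cells exposed to test compound at various concentrations for 24 or 48 h, then harvested. Co-labelled with annexin V–FITC and PI and analysed by flow cytometry (excitation 488 nm; emission 525 and 585 nm). Reported as mean percentage of annexin-V-positive cells ± SEM, three independent experiments.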

K562 = assay: MTT growth inhibition, K562 chronic myelogenous leukemia cells; type: cell-based, human; settings: read-out: GI50 K562
Summary of the method: as §1

ML2 = assay: MTT growth inhibition, ML-2 myeloid leukemia cells; type: cell-based, human; settings: read-out: GI50 ML2
Summary of the method: as §1

ARO = assay: MTT growth inhibition, ARO anaplastic thyroid cells; type: cell-based, human; settings: read-out: GI50 ARO
Summary of the method: as §1

[6] = tested on: caspase-3 in Jurkat cells; assay: Caspase-3 activation by flow cytometry; type: cell-based, human; settings: time- and concentration-dependent
HT-29 = assay: MTT growth inhibition, HT-29 colon adenocarcinoma cells; type: cell-based, human; settings: read-out: GI50 HT-29
Summary of the method: as §1

leukemia cells = assay: MTT growth inhibition, leukemia cell lines; type: cell-based, human; settings: 72 h; for activity in the leukemia lines (concentration level, in words): MTT
Summary of the method: as §1

[7] = Homo sapiens, Thyroid cell, 72 h

Row | Colchicine Binding Inhibition [%], 5 μM [1] [%] | GI50 (HL-60; Homo sapiens, HL-60, 72 h) [nM] | GI50 (MCF-7; Homo sapiens, MCF7, 72 h) [nM] | GI50 (Jurkat; Homo sapiens, Jurkat, 72 h) [nM] | GI50 (HeLa; Homo sapiens, HeLa, 72 h) [nM] | GI50 (Hep G2; Homo sapiens, HepG2, 72 h) [nM] | GI50 (solid tumor cells) [nM] | IC50 (Bovine brain tubulin) [nM] | GI50 (IGROV; Homo sapiens, IGROV, 72 h) [nM] | GI50 (K562; Homo sapiens, K562, 72 h) [nM] | GI50 (ML2; Homo sapiens, ML-2, 72 h) [nM] | GI50 (HT-29; Homo sapiens, HT-29, 72 h) [nM] | Compound | Colchicine Binding Inhibition [%], 1 μM [1] [%] | GI50 (RS 4;11; Homo sapiens, RS4-11, 72 h) [nM] | effect on cell-cycle progression (G2/M arrest, in words) (Jurkat cells [3]) | induction of apoptotic (annexin-V-positive) cells, in words (Jurkat cells [5]) | GI50 (ARO; [7]) [nM] | activity in the leukemia lines (concentration level, in words) (leukemia cells) | other results
1 | 75 ± 4 | 2 ± 0.1 | 580 ± 180 | 0.5 ± 0.01 | 450 ± 100 | 520 ± 100 | 400 to 1400 | 750 ± 40 | 620 ± 150 | 190 ± 60 | 5 ± 2 | 480 ± 80 | CCOC(=O)CCn1ccc2c3c(=O)cc(-c4ccccc4)[nH]c3ccc21 [Compound 11, Ethyl 3-(9-oxo-7-phenyl-6H-pyrrolo[3,2-f]quinolin-3(9H)-yl)propanoate] | 44 ± 6 | 2 ± 0.4 | clear G2/M arrest pattern in a concentration-dependent manner | remarkable induction of apoptotic cells | 550 ± 150 |  | percentage of cells with low ΔΨmt (JC-1), in words (Jurkat cells [2]): significant increase in the percentage of cells with low ΔΨmt; Bcl-2 expression, in words (Bcl-2 in Jurkat cells): decrease Bcl-2 expression; G2/M cell population (Jurkat cells [3]; 24 h, 0.06 μM, control 9.4 %): 77%; S-phase cells (Jurkat cells [3]; 24 h, 0.06 μM, control 43 %): 20%; G1 cells (Jurkat cells [3]; 24 h, 0.06 μM, control 47 %): 3%; ROS production (HE, H2-DCFDA), in words (Jurkat cells [4]): induced the production of ROS relative to control cells; caspase-3 activation, in words [6]: activate caspase-3; GI50 (leukemia cells; Homo sapiens, read-out: GI50, leukemia cells): 0.5 to 10 nM
2 | 23 ± 6 | 30 ± 2 | 850 ± 150 | 50 ± 4 | 400 ± 50 | 500 ± 50 |  | 2400 ± 400 | 650 ± 150 | 240 ± 30 | 300 ± 40 | 850 ± 140 | CCn1ccc2c3c(=O)cc(-c4cccnc4)[nH]c3ccc21 [Compound 13, 3-Ethyl-7-(pyridin-3-yl)-3H-pyrrolo[3,2-f]quinolin-9(6H)-one] |  | 40 ± 7 | only induced G2/M arrest at yet higher concentrations | lower efficacy | 450 ± 70 |  | Colchicine Binding Inhibition [%], 50 μM ([1]; compound 50 μM): 65 ± 0.3%
3 |  | 17500 ± 2300 | > 50000 | 8000 ± 1200 | 4500 ± 800 | 5800 ± 1100 |  |  | > 50000 | 27300 ± 340 | 14400 ± 2300 | > 50000 | CCn1cc(C)c2c3c(=O)cc(-c4ccccc4)[nH]c3ccc21 [Compound 17, 3-Ethyl-1-methyl-7-phenyl-3H-pyrrolo[3,2-f]quinolin-9(6H)-one] |  | 6500 ± 1000 |  |  | > 50000 |  | 
4 |  | 210 ± 10 | > 50000 | 300 ± 10 | > 50000 | > 50000 | > 50000 |  | > 50000 | 460 ± 8 | 550 ± 30 | > 50000 | CCn1cc(C#N)c2c3c(=O)cc(-c4ccccc4)[nH]c3ccc21 [Compound 21, 3-Ethyl-9-oxo-7-phenyl-6,9-dihydro-3H-pyrrolo[3,2-f]quinoline-1-carbonitrile] |  | 130 ± 20 |  |  | > 50000 | sub-micromolar | 
5 |  |  |  |  |  |  |  | > 40000 |  |  |  |  | CCn1cc(C(N)=O)c2c3c(=O)cc(-c4ccccc4)[nH]c3ccc21 [Compound 22, 3-Ethyl-9-oxo-7-phenyl-6,9-dihydro-3H-pyrrolo[3,2-f]quinoline-1-caboxamide] |  |  | only induced G2/M arrest at yet higher concentrations | lower efficacy |  | sub-micromolar | GI50 (HL-60; 72 h exposure, MTT, mean ± SE): 320 ± 30 nM; GI50 (MCF-7; 72 h exposure, MTT, mean ± SE): > 50000 nM; GI50 (RS 4;11; 72 h exposure, MTT, mean ± SE): 30 ± 2 nM; GI50 (Jurkat; 72 h exposure, MTT, mean ± SE): 50 ± 6 nM; GI50 (HeLa; 72 h exposure, MTT, mean ± SE): > 50000 nM; GI50 (Hep G2; 72 h exposure, MTT, mean ± SE): > 50000 nM; inhibition of tubulin assembly at the highest concentration (Bovine brain tubulin; compound 40 μM): less than 50%; GI50 (IGROV; 72 h exposure, MTT, mean ± SE): > 50000 nM; GI50 (K562; 72 h exposure, MTT, mean ± SE): 1700 ± 500 nM; GI50 (ML2; 72 h exposure, MTT, mean ± SE): 90 ± 20 nM; GI50 (ARO; 72 h exposure, MTT, mean ± SE): > 50000 nM; GI50 (HT-29; 72 h exposure, MTT, mean ± SE): > 50000 nM

Row | Compound | Colchicine Binding Inhibition [%], 5 μM [1] [%] | GI50 (HL-60; Homo sapiens, HL-60, 72 h) [nM] | GI50 (MCF-7; Homo sapiens, MCF7, 72 h) [nM] | GI50 (Jurkat; Homo sapiens, Jurkat, 72 h) [nM] | GI50 (HeLa; Homo sapiens, HeLa, 72 h) [nM] | GI50 (Hep G2; Homo sapiens, HepG2, 72 h) [nM] | GI50 (solid tumor cells) [nM] | IC50 (Bovine brain tubulin) [nM] | GI50 (IGROV; Homo sapiens, IGROV, 72 h) [nM] | GI50 (K562; Homo sapiens, K562, 72 h) [nM] | GI50 (ML2; Homo sapiens, ML-2, 72 h) [nM] | GI50 (HT-29; Homo sapiens, HT-29, 72 h) [nM] | Colchicine Binding Inhibition [%], 1 μM [1] [%] | GI50 (RS 4;11; Homo sapiens, RS4-11, 72 h) [nM] | effect on cell-cycle progression (G2/M arrest, in words) (Jurkat cells [3]) | induction of apoptotic (annexin-V-positive) cells, in words (Jurkat cells [5]) | GI50 (ARO; [7]) [nM] | activity in the leukemia lines (concentration level, in words) (leukemia cells) | other results
6 | COc1ccc(/C=C\c2cc(OC)c(OC)c(OC)c2)cc1O [CA-4, combretastatin A-4, reference compound] | 98 ± 0.3 |  |  |  |  |  |  |  |  |  |  |  | 84 ± 3 |  |  |  |  |  | 
